In ChEMBL document CHEMBL1121729, “N*-N*-S* tridentate ligand system as potential antitumor agents” (1981):

Experiments:
P388 [1] = assay: Change in body weight of P-388 lymphocytic leukemia implanted CDF1 mice to that of control when 200 mg/kg compound administered; T/C= 1.1/5; type: functional, Mus musculus
Outline: (§1)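 CDF1 mice given 10^6 P-388 lymphocytic leukemia cells ip on day 0; drug given ip as a suspension in klucel or in saline plus Tween 80 on days 1, 5 and 9, starting 24 h after tumor transplantation; six mice per group. Read-outs are treated/control (T/C, %) and body weight change in g as treated/control.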

P388 [2] = assay: Antitumor activity against P-388 lymphocytic leukemia implanted CDF1 mice to that of control when 100 mg/kg compound administered; type: functional, Mus musculus; outline: as §1
P388 [3] = assay: Antitumor activity against P-388 lymphocytic leukemia implanted CDF1 mice to that of control when 200 mg/kg compound administered; type: functional, Mus musculus; outline: as §1
P388 [4] = assay: Change in body weight of P-388 lymphocytic leukemia implanted CDF1 mice to that of control when 400 mg/kg compound administered; T/C= -2.5/5; type: functional, Mus musculus; outline: as §1
P388 [5] = assay: Antitumor activity against P-388 lymphocytic leukemia implanted CDF1 mice to that of control when 400 mg/kg compound administered; type: functional, Mus musculus; outline: as §1
P388 [6] = assay: Change in body weight of P-388 lymphocytic leukemia implanted CDF1 mice to that of control when 100 mg/kg compound administered; T/C= 1.5/5; type: functional, Mus musculus; outline: as §1
P388 [7] = assay: Change in body weight of P-388 lymphocytic leukemia implanted CDF1 mice to that of control when 200 mg/kg compound administered; T/C= 1/1.3; type: functional, Mus musculus; outline: as §1
P388 [8] = assay: Change in body weight of P-388 lymphocytic leukemia implanted CDF1 mice to that of control when 100 mg/kg compound administered; T/C= -0.2/1.3; type: functional, Mus musculus; outline: as §1
P388 [9] = assay: Antitumor activity against P-388 lymphocytic leukemia implanted CDF1 mice to that of control when 400 mg/kg compound administered; toxic; type: functional, organism-based; design: dose 400 mg/kg; details: Mus musculus; outline: as §1
Sarcoma-180 [10] = assay: Growth inhibition of cultured Sarcoma 180 cells after 48-h exposure to compound at 1.6 x 10E-8 M/mL in trail 2; type: functional; details: Mus musculus, Sarcoma-180, 48 h
Sarcoma-180 [11] = assay: Growth inhibition of cultured Sarcoma 180 cells after 48-h exposure to compound at 1.6 x 10E-8 M/mL in trail 1; type: functional; details: Mus musculus, Sarcoma-180, 48 h
P388 [12] = assay: Change in body weight of P-388 lymphocytic leukemia implanted CDF1 mice to that of control when 200 mg/kg compound administered; T/C=1.5/0.5; type: functional, Mus musculus; outline: as §1
P388 [13] = assay: Change in body weight of P-388 lymphocytic leukemia implanted CDF1 mice to that of control when 400 mg/kg compound administered; T/C= -0.8/5; type: functional, Mus musculus; outline: as §1
Sarcoma-180 [14] = assay: Growth inhibition of cultured Sarcoma cells after 48-h exposure to compound at 4 x 10E-9 M/mL in trail 2; type: functional; details: Mus musculus, Sarcoma-180, 48 h
L1210 [15] = assay: Growth inhibition of cultured L-1210 cells after 48-h exposure to compound at 1.6 x 10E-8 M/mL in trail 1; type: functional; details: Mus musculus, L1210, 48 h
L1210 [16] = assay: Growth inhibition of cultured L-1210 cells after 48-h exposure to compound at 1.6 x 10E-8 M/mL in trail 2; type: functional; details: Mus musculus, L1210, 48 h
L1210 [17] = assay: Growth inhibition of cultured L-1210 cells after 48-h exposure to compound at 4 x 10E-9 M/mL in trail 1; type: functional; details: Mus musculus, L1210, 48 h
Sarcoma-180 [18] = assay: Growth inhibition of cultured Sarcoma cells after 48-h exposure to compound at 4 x 10E-9 M/mL in trail 1; type: functional; details: Mus musculus, Sarcoma-180, 48 h
L1210 [19] = assay: Growth inhibition of cultured L-1210 cells after 48-h exposure to compound at 4 x 10E-9 M/mL in trail 2; type: functional; details: Mus musculus, L1210, 48 h
P388 [20] = assay: Change in body weight of P-388 lymphocytic leukemia implanted CDF1 mice to that of control when 100 mg/kg compound administered; T/C=1.5/0.5; type: functional, Mus musculus; outline: as §1
P388 [21] = assay: Change in body weight of P-388 lymphocytic leukemia implanted CDF1 mice to that of control when 200 mg/kg compound administered; T/C= 2.1/1.3; type: functional, Mus musculus; outline: as §1
P388 [22] = assay: Change in body weight of P-388 lymphocytic leukemia implanted CDF1 mice to that of control when 100 mg/kg compound administered; T/C= 3.3/1.3; type: functional, Mus musculus; outline: as §1
P388 [23] = assay: Change in body weight of P-388 lymphocytic leukemia implanted CDF1 mice to that of control when 400 mg/kg compound administered; T/C= 0.8/1.3; type: functional, Mus musculus; outline: as §1

`NC(=S)c1ccc2ccc3cccnc3c2n1` showed a Change in weight (P388 [1]) of 1.1, a T/C (P388 [2]) of 100% and a T/C (P388 [3]) of 106%. The Change in weight (P388 [4]) was -2.5, the T/C (P388 [5]) was 112% and the Change in weight (P388 [6]) was 1.5.

With `C/N=C(/S)c1cccc(-c2ccccn2)n1` the T/C (P388 [2]) was 91%, the T/C (P388 [3]) was 83% and the Change in weight (P388 [7]) was 1. The Change in weight (P388 [8]) was -0.2 and the T/C (P388 [9]) was “Toxic”.

In the case of `NC(=S)c1cccc(-c2ccccn2)n1`, the inhibition at 0.016 µM (Sarcoma-180 [10]) is reported as 60%, the inhibition at 0.016 µM (Sarcoma-180 [11]) is reported as 85% and the Change in weight (P388 [12]) is reported as 1.5. The Change in weight (P388 [13]) was -0.8, the T/C (P388 [2]) was 112% and the inhibition at 0.004 µM (Sarcoma-180 [14]) was 10%. The inhibition at 0.016 µM (L1210 [15]) was 95%, the T/C (P388 [3]) was 125% and the inhibition at 0.016 µM (L1210 [16]) was 93%. The inhibition at 0.004 µM (L1210 [17]) was 51%, the inhibition at 0.004 µM (Sarcoma-180 [18]) was 35% and the T/C (P388 [5]) was 143%. The inhibition at 0.004 µM (L1210 [19]) was 32% and the Change in weight (P388 [20]) was 1.5.

`CN(C)C(=S)c1cccc(-c2ccccn2)n1` gave a T/C (P388 [2]) of 95%, a T/C (P388 [3]) of 95% and a T/C (P388 [5]) of 91%. It also gave a Change in weight (P388 [21]) of 2.1, a Change in weight (P388 [22]) of 3.3 and a Change in weight (P388 [23]) of 0.8.
